# Screening data: PubChem BioAssay, Johns Hopkins Ion Channel Center
# The list is not random: actives were taken first. Their share in the collection is about 2.3%.
# TRPC4 potent: allosterically enhances the mouse TRPC4 cation channel; HEK293 TRPC4beta/mu-opioid, DAMGO EC20, Fluo-4 Ca2+ flux; stronger effect = higher value; B-score at 10 µM; 0.42% of 310,000 active; AID 2227;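 active = B-score of calcium response area above 5 SD of library B-scores, with initial fluorescence ratio within 5 SD of library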;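 also: B-score of integrated fluorescence ratio over time as area under calcium response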
# TRPC4 inh: blocks the mouse TRPC4 cation channel | Q9QUQ5 | HEK293 TRPC4beta/mu-opioid, DAMGO-evoked Fluo4 calcium flux; stronger effect = lower value | B-score at 10 µM | 0.39% of 300,000 active;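 active = B-score over 3 SD under the library average, no early fluorescence shift, positive overall ratio signal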
#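 Assay system: HEK293 cells with stable TRPC4beta plus mu-opioid receptor expression; Probe or stimulus: DAMGO in two steps, submaximal then maximal; Dosing: single-point compound dosing; Measured by: Fluo4 calcium-dye fluorescence, kinetic read; Read-out basis: B score from integrated Fluo4 fluorescence ratio.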
# TRPC6 activator: mouse TRPC6 channel activation; B-score at 10 µM; Q61143; 0.13% of 310,000 active; HEK293-TRPC6 membrane potential dye fluorescence; stronger effect = higher value;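 active = B-score of the integrated fluorescence ratio above library mean plus 3 SD, and starting fluorescence ratio within library mean plus 5 SD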;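 also: higher score means more depolarization so channel activation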
# Target sequence (Q61143 whole entry, looked up): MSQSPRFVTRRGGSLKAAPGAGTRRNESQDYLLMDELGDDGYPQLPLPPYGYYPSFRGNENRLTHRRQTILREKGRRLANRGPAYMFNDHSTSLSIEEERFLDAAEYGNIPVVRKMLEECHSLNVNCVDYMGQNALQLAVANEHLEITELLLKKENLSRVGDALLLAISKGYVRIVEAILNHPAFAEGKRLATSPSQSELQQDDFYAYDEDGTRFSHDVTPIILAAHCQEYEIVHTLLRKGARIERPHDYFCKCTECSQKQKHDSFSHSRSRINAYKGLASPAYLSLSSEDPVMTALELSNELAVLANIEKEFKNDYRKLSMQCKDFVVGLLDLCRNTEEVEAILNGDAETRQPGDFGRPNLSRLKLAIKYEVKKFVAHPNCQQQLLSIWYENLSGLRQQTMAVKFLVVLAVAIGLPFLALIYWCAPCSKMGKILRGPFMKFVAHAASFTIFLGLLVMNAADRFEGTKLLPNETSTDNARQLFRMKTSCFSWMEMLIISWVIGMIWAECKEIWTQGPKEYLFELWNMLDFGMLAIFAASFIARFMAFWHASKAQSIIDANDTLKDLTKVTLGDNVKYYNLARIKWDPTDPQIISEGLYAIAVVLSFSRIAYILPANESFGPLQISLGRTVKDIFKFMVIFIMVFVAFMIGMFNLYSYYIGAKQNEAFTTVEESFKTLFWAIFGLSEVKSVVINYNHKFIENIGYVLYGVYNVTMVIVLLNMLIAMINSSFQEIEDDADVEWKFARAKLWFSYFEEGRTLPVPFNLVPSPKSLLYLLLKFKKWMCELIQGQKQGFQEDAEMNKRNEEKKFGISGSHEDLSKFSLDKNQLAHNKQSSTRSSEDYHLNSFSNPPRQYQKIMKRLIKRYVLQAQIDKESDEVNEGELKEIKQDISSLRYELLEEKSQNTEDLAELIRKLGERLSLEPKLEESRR
# TRPC6 inhibitor: blocks the mouse TRPC6 cation channel. HEK293-TRPC6, membrane potential dye, ACh-evoked depolarization; stronger effect = lower value. B-score at 10 µM. 1.1% of 310,000 active. AID 2553;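 active = B-score under library mean minus 3 SD, initial fluorescence not abnormally high, positive integrated signal ratio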;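 also: B-score derived from integrated fluorescence ratio over the kinetic read; more negative B-score means stronger inhibition of depolarization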
# TRPC4 agonist: TRPC4 (mouse) channel activation; Q9QUQ5; HEK293 TRPC4beta/mu-opioid, Fluo4 calcium fluorescence; stronger effect = higher value; B-score at 10 µM; 0.49% of 310,000 active;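 active = B-score above 5 SD of library B-scores, and initial fluorescence ratio not above library mean plus 5 SD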;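 also: positive B-score marks a calcium rise read as TRPC4 activation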
#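 System: HEK293 cells stably co-expressing mouse TRPC4beta and mu-opioid receptor; Schedule: Fluo4 dye loading 45 min at room temperature, 110 s recording; Detection: Fluo4 fluorescence, kinetic; Evaluation: B-scored integrated calcium fluorescence ratio; Controls: buffer (low) and maximal DAMGO (high).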
# TRPC4 sel inh 2: second check of whether TRPC6 inhibitors also affect mouse TRPC4; shares compounds with TRPC6 inhibitor; HEK293 TRPC4/MOR, membrane potential dye fluorescence; channel activated by saturating DAMGO dose; inhibition, % at 10 µM; 42% of 920 active; AID 2776;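 active = compounds whose fluorescence signal differed from control wells by over 3 SD, either direction, in both duplicate plates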
# TRPC4 spec: mouse TRPC4 off-target activity of TRPC6 inhibitors; HEK293 TRPC4/mu-opioid, membrane potential fluorescence; AID 2777; shares compounds with TRPC6 inhibitor; activity change, negative = inhibition, % at 10 µM; 61% of 920 active;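 active = rise or fall in signal beyond 3 SD of buffer-only wells in both replicate plates, either sign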;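 also: integrated kinetic ratio of fluorescence range over baseline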
# HEK293 MPD ctr 2-1: parental HEK293 nonspecific activity of TRPC6 inhibitors, second screen | shares compounds with TRPC6 inhibitor | parental HEK293 membrane potential dye fluorescence; maximal acetylcholine challenge after compound addition | signal change vs control, % at 10 µM | 31% of 920 active;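 active = membrane potential signal moving either way by over 3 SD of the maximum-effect control, in both duplicate plates, meaning non-specific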
# HEK293 MPD ctr-1: parental HEK293 nonspecific activity of TRPC6 inhibitors; parental HEK293 membrane potential dye fluorescence; shares compounds with TRPC6 inhibitor; membrane potential signal change, % at 10 µM; 60% of 920 active;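 active = membrane potential signal shifting up or down by more than 3 SD of buffer-only wells, on both duplicate plates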
# HEK293 MPD ctr-2: checks TRPC6 modulator effects in parental HEK293 cells; shares compounds with TRPC6 inhibitor; membrane potential dye fluorescence; membrane potential signal change, % at 10 µM; 51% of 2,400 active; AID 488924;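 active = membrane potential signal moves up or down beyond 5 SD from buffer-only wells, on both duplicate plates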
# HEK293 MPD ctr 2-2: second check of TRPC6 modulator effects in parental HEK293 cells; shares compounds with TRPC6 inhibitor; membrane potential dye fluorescence; after compound, maximal acetylcholine stimulation; inhibition, % at 10 µM; 14% of 2,400 active; AID 488926;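 active = membrane potential signal drops by more than 5 SD from the mean control signal, in both duplicate plates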;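 also: plate controls were acetylcholine ECmax control wells for no effect and buffer only wells for full effect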
# TRPC4/MOR mod: selectivity of TRPC6 modulators against mouse TRPC4; percent change from control (negative = decrease, positive = increase), % at 10 µM; HEK293 TRPC4/mu-opioid, membrane potential fluorescence; AID 488927; 69% of 2,400 active; shares compounds with TRPC6 inhibitor;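 active = membrane potential signal moved up or down beyond 5 SD of buffer control wells, in both duplicate plates, actives on both sides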;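 also: plate controls were assay buffer wells for no effect and DAMGO maximal-effect wells for full effect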
# TRPC4/MOR inh 2: mouse TRPC4 off-target activity of TRPC6 modulators, second screen; AID 488928; inhibition, % at 10 µM; HEK293 TRPC4/mu-opioid, membrane potential dye fluorescence; stimulated with maximal-effect DAMGO; 55% of 2,400 active; shares compounds with TRPC6 inhibitor;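 active = drop in membrane potential signal beyond 5 SD of the control wells in both duplicate plates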;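 also: TRPC4 counter screen for TRPC6 hits run under conditions tuned for TRPC6 not TRPC4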
# TRPC6 block conf: confirmation of mouse TRPC6 inhibitors | shares compounds with TRPC6 inhibitor | HEK293-TRPC6, membrane potential dye, ACh-evoked depolarization | inhibition, % at 10 µM | 43% of 3,300 active;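 active = fluorescence ratio falls more than 5 SD below the full-stimulation control mean, in both duplicate runs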;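 also: integrated fluorescence ratio of peak minus minimum over baseline after agonist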
# TRPC6 act conf: confirmation of mouse TRPC6 activators; HEK293-TRPC6 membrane potential dye fluorescence, FDSS; shares compounds with TRPC6 inhibitor; AID 488961; activation, % at 10 µM; 11% of 2,800 active;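 active = ratio signal rise beyond 5 SD above unstimulated control wells' mean, seen in both duplicate runs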;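 also: plate controls were buffer EC0 wells for no effect and acetylcholine ECmax response for full effect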
# * hit, by the source's call; i = inactive; · = no result shown.
SMILES,TRPC4 potent,TRPC4 inh,TRPC6 activator,TRPC6 inhibitor,TRPC4 agonist,TRPC6 block conf,TRPC6 act conf,others
CN(CC1CCCN(CCc2ccc(F)cc2)C1)C(=O)CCC(N)=O (centres undefined),i,i,i,i,i,·,·,
CC1(C)CC(N=C2C([N+](=O)[O-])=CC=C3C2=NC2(CCCCC2)N3O)CC(C)(C)N1,i,i,i,-5.2*,i,i,i,HEK293 MPD ctr-2=-130%*;HEK293 MPD ctr 2-2=i;TRPC4/MOR mod=-26%*;TRPC4/MOR inh 2=30%*
CC(NC(=O)C1CCN(C(=O)Nc2ccccc2)CC1)c1ccccc1 (centres undefined),i,i,i,i,i,·,·,
CC(C)(C)c1ccc(S(=O)(=O)/N=C2\C=C(NS(=O)(=O)c3ccccc3)C(=O)c3ccccc32)cc1,i,i,i,-6.1*,i,81%*,i,HEK293 MPD ctr-2=-153%*;HEK293 MPD ctr 2-2=77%*;TRPC4/MOR mod=-30%*;TRPC4/MOR inh 2=90%*
CCN(CC)S(=O)(=O)c1ccc(Cl)c(C(=O)Nc2nnc(C)s2)c1,i,i,i,i,i,·,·,
O=C(NCC1CCN(c2ccc(S(=O)(=O)N3CCOCC3)cc2)CC1)c1cccc(Cl)c1,i,i,i,-6.3*,i,45%*,i,HEK293 MPD ctr-2=i;HEK293 MPD ctr 2-2=i;TRPC4/MOR mod=-30%*;TRPC4/MOR inh 2=i
CCN(CC)C(=O)c1cn(-c2cccc(OC)c2)c(=O)c2ccccc12,i,i,i,i,i,·,·,
CCC(C)(C)n1nnnc1C(c1ccc(C)cc1)N1CCN(C(=O)c2ccco2)CC1 (centres undefined),i,i,i,i,i,·,·,
Cc1ccn2c(CNCCn3cccn3)c(C(=O)N3CCCCCC3)nc2c1,i,i,i,i,i,·,·,
COc1ccc(S(=O)(=O)Nc2ccc(N3CCOCC3)nc2)cc1,i,i,i,-5*,i,i,i,HEK293 MPD ctr-2=i;HEK293 MPD ctr 2-2=i;TRPC4/MOR mod=i;TRPC4/MOR inh 2=i
CCCCc1c(C)c(C#N)c2nc3ccccc3n2c1NCCN(C)C,i,i,i,i,i,·,·,
CCCOc1ccc(N2C(=O)CC(N(CCc3ccc(OC)cc3)C(=O)/C=C/C(=O)O)C2=O)cc1 (centres undefined),i,i,i,-10*,i,i,i,TRPC4 sel inh 2=i;TRPC4 spec=i;HEK293 MPD ctr 2-1=i;HEK293 MPD ctr-1=i
CC(C)Cc1nnc(NC(=O)CCC(=O)N2CC(C)CC(C)C2)s1 (centres undefined),i,i,i,i,i,·,·,
O=C(c1cccs1)N1CCC(c2nc3c(nnn3Cc3c(Cl)cccc3Cl)c(=O)[nH]2)CC1,i,i,i,-5.4*,i,i,i,HEK293 MPD ctr-2=i;HEK293 MPD ctr 2-2=i;TRPC4/MOR mod=i;TRPC4/MOR inh 2=i
COc1cc(/C=N/NS(=O)(=O)c2ccc(C(C)(C)C)cc2)cc([N+](=O)[O-])c1O,i,i,i,i,i,·,·,
COc1cccc(CN2C(=O)C(C)N(C(=O)c3c(F)cccc3F)c3ccccc32)c1 (centres undefined),i,i,i,i,i,·,·,
CCn1c(/C=C/c2ccccc2)nc2ccccc21,i,i,i,i,i,·,·,
Cn1c(=O)n(C)c2cc([N+](=O)[O-])c(N3CCN(CCO)CC3)cc21,i,i,i,-6.8*,i,44%*,i,HEK293 MPD ctr-2=-370%*;HEK293 MPD ctr 2-2=70%*;TRPC4/MOR mod=-50%*;TRPC4/MOR inh 2=42%*
C/C(=N\Nc1nc2ccccc2[nH]1)c1ccc2c(c1)OCO2,i,-8*,i,-10*,i,58%*,i,TRPC4 sel inh 2=40%*;TRPC4 spec=-20%*;HEK293 MPD ctr 2-1=38%*;HEK293 MPD ctr-1=-346%*
CCn1c(CN2CCOCC2)nnc1SCC(=O)Nc1ccccc1Cl,i,i,i,i,i,·,·,
COc1ccc(CNCc2ccc3c(c2)OCO3)c(OC)c1OC,i,i,i,i,i,·,·,
COc1ccc(NC(=O)c2ccc(N3CCOCC3)nc2)cc1,i,i,i,i,i,·,·,
Cc1ccccc1Nc1c(-c2ccncc2)nc2ccc(Br)cn12,i,i,i,-7*,i,64%*,i,HEK293 MPD ctr-2=-131%*;HEK293 MPD ctr 2-2=i;TRPC4/MOR mod=-39%*;TRPC4/MOR inh 2=94%*
Cc1[nH]nc2c1C(C(C)c1ccccc1)C(C#N)=C(N)O2 (centres undefined),i,i,i,i,i,·,·,
O=C(NCCCNC(=O)c1cnccn1)c1ccc(Br)cc1,i,i,i,i,i,·,·,
CCc1noc(C)c1C(=O)Nc1cccc2ncccc12,i,i,i,i,i,·,·,
CCOc1ccc2nc(NC(=O)CSc3nc(-c4ccccc4)c(C#N)c(=O)[nH]3)sc2c1,i,i,12*,i,i,i,36%*,HEK293 MPD ctr-2=i;HEK293 MPD ctr 2-2=i;TRPC4/MOR mod=20%*;TRPC4/MOR inh 2=i
COc1ccccc1NC(=O)Cc1ccc(-c2ccccc2)cc1,i,i,i,i,i,·,·,
Nc1nonc1-n1nnc(C(=O)N/N=C/c2ccccn2)c1CNc1ccccc1,i,i,i,i,i,·,·,
Cc1cc2cc(C)c(NCCNC(=O)c3ccccc3F)nc2cc1C,i,i,i,-5.9*,i,i,i,HEK293 MPD ctr-2=i;HEK293 MPD ctr 2-2=i;TRPC4/MOR mod=i;TRPC4/MOR inh 2=46%*
